{"source": "ChEMBL document CHEMBL1140653", "about": "“Cytostatic activity of novel 4'-aminochalcone-based imides” (Bioorg Med Chem Lett, 2007)", "key": {"CCRF-CEM": {"test_system": "CCRF-CEM", "test": "Cytotoxicity against human CEM cells", "type": "functional, cell-based"}, "L1210": {"test_system": "L1210", "test": "Cytotoxicity against mouse L1210 cells", "type": "functional, cell-based"}, "[1]": {"test": "Cytotoxicity against human Molt4/C8 cells", "type": "functional, cell-based", "conditions": "MOLT-4"}, "Mus musculus [2]": {"test_system": "Mus musculus", "test": "Neurotoxicity in mouse at 300 mg/kg, ip after 4 hrs by rotating rod method", "type": "toxicity, organism-based", "design": "dose 300 mg/kg, route intraperitoneal", "conditions": "in vivo", "method_in_brief": "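Intraperitoneal dosing in mice at 30, 100 and 300 mg/kg. Neurological deficit was scored by the rotating rod procedure at 0.5 and 4 h, with observation for other pathological signs. Results were recorded as animals showing neurotoxicity over total animals at each dose.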"}, "Mus musculus [3]": {"test_system": "Mus musculus", "test": "Mortality in mouse at 300 mg/kg, ip after 4 hrs", "type": "ADME, organism-based", "design": "dose 300 mg/kg, route intraperitoneal", "conditions": "in vivo", "method_in_brief": "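Mice dosed intraperitoneally at 30, 100 and 300 mg/kg; animals observed for death at 0.5 and 4 h after injection as part of a short-term toxicity screen.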"}}}
{"molecule": "O=C(O)c1ccc(/C=C/C(=O)c2ccc(N3C(=O)C=CC3=O)cc2)cc1", "values": [{"measurement": "IC50", "setting": "CCRF-CEM", "value": 133, "unit": "µM"}, {"measurement": "IC50", "setting": "L1210", "value": 135, "unit": "µM"}, {"measurement": "IC50", "setting": "[1]", "value": 178, "unit": "µM"}, {"measurement": "Activity", "setting": "Mus musculus [2]", "value": "Toxic"}, {"measurement": "Activity", "setting": "Mus musculus [3]", "value": "Toxic"}]}
{"molecule": "O=C(/C=C/c1ccc2c(c1)OCO2)c1ccc(N2C(=O)C=CC2=O)cc1", "values": [{"measurement": "IC50", "setting": "CCRF-CEM", "value": 258, "unit": "µM"}, {"measurement": "IC50", "setting": "L1210", "value": 160, "unit": "µM"}, {"measurement": "IC50", "setting": "[1]", "value": 214, "unit": "µM"}]}
{"molecule": "O=C(/C=C/c1ccccc1)c1ccc(N2C(=O)C=CC2=O)cc1", "values": [{"measurement": "IC50", "setting": "CCRF-CEM", "value": 9.8, "unit": "µM"}, {"measurement": "IC50", "setting": "L1210", "value": 8.6, "unit": "µM"}, {"measurement": "IC50", "setting": "[1]", "value": 9.5, "unit": "µM"}]}
{"molecule": "Cc1ccc(/C=C/C(=O)c2ccc(N3C(=O)C=CC3=O)cc2)cc1", "values": [{"measurement": "IC50", "setting": "CCRF-CEM", "value": 4.1, "unit": "µM"}, {"measurement": "IC50", "setting": "L1210", "value": 1.5, "unit": "µM"}, {"measurement": "IC50", "setting": "[1]", "value": 2.4, "unit": "µM"}]}
{"molecule": "O=C(/C=C/c1ccc(Cl)cc1)c1ccc(N2C(=O)C=CC2=O)cc1", "values": [{"measurement": "IC50", "setting": "CCRF-CEM", "value": 7.5, "unit": "µM"}, {"measurement": "IC50", "setting": "L1210", "value": 7.3, "unit": "µM"}, {"measurement": "IC50", "setting": "[1]", "value": 7.5, "unit": "µM"}]}
{"molecule": "O=C(/C=C/c1ccc([N+](=O)[O-])cc1)c1ccc(N2C(=O)C=CC2=O)cc1", "values": [{"measurement": "IC50", "setting": "CCRF-CEM", "value": "> 500", "unit": "µM"}, {"measurement": "IC50", "setting": "L1210", "value": "> 500", "unit": "µM"}, {"measurement": "IC50", "setting": "[1]", "value": "> 500", "unit": "µM"}]}
{"molecule": "COc1ccc(/C=C/C(=O)c2ccc(N3C(=O)C=CC3=O)cc2)cc1OC", "values": [{"measurement": "IC50", "setting": "CCRF-CEM", "value": 220, "unit": "µM"}, {"measurement": "IC50", "setting": "L1210", "value": 157, "unit": "µM"}, {"measurement": "IC50", "setting": "[1]", "value": 202, "unit": "µM"}]}
{"molecule": "O=C(/C=C/c1ccc(Cl)c(Cl)c1)c1ccc(N2C(=O)C=CC2=O)cc1", "values": [{"measurement": "IC50", "setting": "CCRF-CEM", "value": 7.7, "unit": "µM"}, {"measurement": "IC50", "setting": "L1210", "value": 6.5, "unit": "µM"}, {"measurement": "IC50", "setting": "[1]", "value": 8.8, "unit": "µM"}]}
{"molecule": "COc1ccc(/C=C/C(=O)c2ccc(N3C(=O)C=CC3=O)cc2)cc1", "values": [{"measurement": "IC50", "setting": "CCRF-CEM", "value": 8.4, "unit": "µM"}, {"measurement": "IC50", "setting": "L1210", "value": 9.8, "unit": "µM"}, {"measurement": "IC50", "setting": "[1]", "value": 7.9, "unit": "µM"}, {"measurement": "Activity", "setting": "Mus musculus [2]", "value": "Non-toxic"}]}
